Assay results taken from ChEMBL document CHEMBL1123833, “Novel inhibitors of rat lens aldose reductase: N-[[(substituted amino)phenyl]sulfonyl]glycines” (J Med Chem, 1987).

Tests used:
[1] = target: Aldo-keto reductase family 1 member B1 (Rattus norvegicus) (UniProt P07943); assay: Inhibition of rat aldose reductase activity at 100 uM.
Summary of the method: (§1)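 Crude rat lens enzyme: 50 lenses homogenized in distilled water and spun at 10000 rpm for 10 min at 0–5 °C. Supernatant diluted so the control rate was 0.010 ± 0.002 A/min. Reaction in 0.1 M phosphate pH 6.2 with 0.104 mM NADPH, started with 10 mM DL-glyceraldehyde. NADPH loss read at 340 nm for 3.0 min against a glyceraldehyde-free blank. Inhibitor tested at 100 μM; % inhibition vs substrate-only control, reported with SEM.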

[2] = target: Aldo-keto reductase family 1 member B1 (Rattus norvegicus, UniProt P07943); assay: Inhibition of rat aldose reductase enzyme.
Summary of the method: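 Rat lens supernatant (homogenized in water, spun at 0–5 °C, diluted to a control rate of 0.010 ± 0.002 A/min). Assayed in 0.1 M phosphate pH 6.2, 0.104 mM NADPH, 10 mM DL-glyceraldehyde, following A340 decrease for 3.0 min. Four inhibitor concentrations, three determinations each. IC50 from least-squares fit of the log dose-response curve.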

[3] = target: Aldo-keto reductase family 1 member B1 (Rattus norvegicus) (UniProt P07943); assay: Compound was tested for percent inhibition of aldose reductase inhibitory activity using rat lens assay at concentration of 100 uM; summary of the method: as §1

Row | SMILES | inhibition [1] [%] | IC50 [2] [µM] | inhibition [3] [%]
1 | O=C(O)CNS(=O)(=O)c1ccc(NC(=O)COCc2ccccc2)cc1 | 79 | 3.5 | –
2 | O=C(O)CNS(=O)(=O)c1ccc(N/C(S)=N/c2ccccc2)cc1 | 65 | 8.42 | –
3 | O=C(O)CNS(=O)(=O)c1ccc(NC(=O)Nc2ccccc2)cc1 | 83 | 2.75 | –
4 | Nc1ccc(S(=O)(=O)NCC(=O)O)cc1 | 76 | 16 | –
5 | O=C(O)CNS(=O)(=O)c1ccc(NC(=O)CCc2ccccc2)cc1 | 86 | 11.5 | –
6 | CC(=O)Nc1ccc(S(=O)(=O)NCC(=O)O)cc1 | 88 | 4.22 | –
7 | O=C(O)CNS(=O)(=O)c1ccc(NC(=O)COc2ccccc2)cc1 | 87 | 2.64 | –
8 | O=C(O)CNS(=O)(=O)c1ccc(NC(=O)OCc2ccccc2)cc1 | 82 | 6.03 | –
9 | O=C(O)CNS(=O)(=O)c1ccc(NCc2ccccc2)cc1 | 71 | 7.04 | –
10 | O=C(O)CNS(=O)(=O)c1ccc(NC(=O)c2ccccc2)cc1 | 81 | 0.41 | –
11 | O=C(O)CNS(=O)(=O)c1ccc(NC(=O)Cc2ccccc2)cc1 | – | 2.17 | 100
12 | Nc1ccccc1S(=O)(=O)NCC(=O)O | 74 | 38 | –
13 | CN(C)c1ccc(S(=O)(=O)NCC(=O)O)cc1 | 80 | 10.9 | –
14 | O=C(O)CNS(=O)(=O)c1ccccc1NC(=O)c1ccccc1 | 52 | 78 | –
15 | O=C(O)CNS(=O)(=O)c1ccc(NC(=O)/C=C/c2ccccc2)cc1 | 72 | 0.69 | –
16 | Nc1cccc(S(=O)(=O)NCC(=O)O)c1 | 73 | 29 | –
17 | O=C(O)CNS(=O)(=O)c1cccc(NC(=O)c2ccccc2)c1 | 79 | 7.12 | –
